Data taken from ChEMBL document CHEMBL4689842, “EUbOPEN Chemogenomics Library wave 1” (2021).

How the values were obtained:
Type in all cases: toxicity, cell-based
Fibroblast [1] = assay: Multiplex assay against human fibroblast
Outline: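 Compound was added to live cells that had been stained at seeding with Hoechst33342, BioTracker Green Microtubule Cytoskeleton Dye, MitoTracker Red and Annexin V Alexa Fluor 680, and imaging followed on a CQ1 microscope at 37°C and 5% CO2. CellPathfinder machine-learning gating divided cells into Hoechst high-intensity objects or normal cells, normal cells into healthy, pyknosed or fragmented nuclei, and pyknosed cells into mitotic or apoptotic. Tubulin, mitochondrial-mass and membrane-permeability phenotypes are per cents of healthy-nucleus cells.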

Fibroblast [2] = assay: Incucyte cell viability with human fibroblast; conditions: 10 µM, compound concentration 10 uM; further: filed as whole numbers so only -1 and 0 and 1 occur
U2OS = assay: Incucyte cell viability with U2OS; conditions: human, 10 µM, compound concentration 10 uM; further: filed as whole numbers so only -1 and 0 and 1 occur
[3] = 12 h, 1 µM, compound concentration 1 uM, replicate 1
[4] = 12 h, 1 µM, compound concentration 1 uM, replicate 2
[5] = 12 h, 10 µM, compound concentration 10 uM, replicate 1
[6] = 12 h, 10 µM, compound concentration 10 uM, replicate 2
[7] = 24 h, 1 µM, compound concentration 1 uM, replicate 1
[8] = 24 h, 1 µM, compound concentration 1 uM, replicate 2
[9] = 24 h, 10 µM, compound concentration 10 uM, replicate 1
[10] = 24 h, 10 µM, compound concentration 10 uM, replicate 2
[11] = 0 h, replicate number 1, timepoint 0 hours
[12] = 6 h, replicate number 1, timepoint 6 hours
[13] = 12 h, replicate number 1, timepoint 12 hours
[14] = 18 h, replicate number 1, timepoint 18 hours
[15] = 24 h, replicate number 1, timepoint 24 hours

N#Cc1cnc(Nc2cc(NC[C@H]3CNCCO3)c(C(F)(F)F)cn2)cn1 [SRA-737]
Population Apoptotic (%) (Fibroblast [1]; [3]): 65%
Population Fragmented Nuclei (%) (Fibroblast [1]; [3]): 23%
Population Healthy Nuclei (%) (Fibroblast [1]; [3]): 59%
Population Hoechst High Intensity Objects (%) (Fibroblast [1]; [3]): 13%
Population Membrane Permeable-Phenotype (%) (Fibroblast [1]; [3]): 9%
Population Mitochondria Different-Phenotype (%) (Fibroblast [1]; [3]): 1%
Population Mitotic Cells (%) (Fibroblast [1]; [3]): 34%
Population Normal (%) (Fibroblast [1]; [3]): 86%
Population Tubulin-Different-Phenotype (%) (Fibroblast [1]; [3]): 4%
Total Cell Count (Fibroblast [1]; [3]): 196
Population Apoptotic (%) (Fibroblast [1]; [4]): 37%
Population Fragmented Nuclei (%) (Fibroblast [1]; [4]): 60%
Population Healthy Nuclei (%) (Fibroblast [1]; [4]): 21%
Population Hoechst High Intensity Objects (%) (Fibroblast [1]; [4]): 35%
Population Membrane Permeable-Phenotype (%) (Fibroblast [1]; [4]): 10%
Population Mitochondria Different-Phenotype (%) (Fibroblast [1]; [4]): 0%
Population Mitotic Cells (%) (Fibroblast [1]; [4]): 62%
Population Normal (%) (Fibroblast [1]; [4]): 64%
Population Pyknosed Nuclei (%) (Fibroblast [1]; [4]): 17%
Population Tubulin-Different-Phenotype (%) (Fibroblast [1]; [4]): 0%
Total Cell Count (Fibroblast [1]; [4]): 71
Population Apoptotic (%) (Fibroblast [1]; [5]): 69%
Population Fragmented Nuclei (%) (Fibroblast [1]; [5]): 33%
Population Healthy Nuclei (%) (Fibroblast [1]; [5]): 53%
Population Hoechst High Intensity Objects (%) (Fibroblast [1]; [5]): 12%
Population Membrane Permeable-Phenotype (%) (Fibroblast [1]; [5]): 11%
Population Mitochondria Different-Phenotype (%) (Fibroblast [1]; [5]): 1%
Population Mitotic Cells (%) (Fibroblast [1]; [5]): 30%
Population Normal (%) (Fibroblast [1]; [5]): 87%
Population Pyknosed Nuclei (%) (Fibroblast [1]; [5]): 13%
Population Tubulin-Different-Phenotype (%) (Fibroblast [1]; [5]): 8%
Total Cell Count (Fibroblast [1]; [5]): 288
Population Apoptotic (%) (Fibroblast [1]; [6]): 28%
Population Fragmented Nuclei (%) (Fibroblast [1]; [6]): 58%
Population Healthy Nuclei (%) (Fibroblast [1]; [6]): 28%
Population Hoechst High Intensity Objects (%) (Fibroblast [1]; [6]): 34%
Population Membrane Permeable-Phenotype (%) (Fibroblast [1]; [6]): 7%
Population Mitochondria Different-Phenotype (%) (Fibroblast [1]; [6]): 35%
Population Mitotic Cells (%) (Fibroblast [1]; [6]): 71%
Population Normal (%) (Fibroblast [1]; [6]): 65%
Population Pyknosed Nuclei (%) (Fibroblast [1]; [6]): 14%
Population Tubulin-Different-Phenotype (%) (Fibroblast [1]; [6]): 21%
Total Cell Count (Fibroblast [1]; [6]): 76
Population Apoptotic (%) (Fibroblast [1]; [7]): 50%
Population Fragmented Nuclei (%) (Fibroblast [1]; [7]): 31%
Population Healthy Nuclei (%) (Fibroblast [1]; [7]): 56%
Population Hoechst High Intensity Objects (%) (Fibroblast [1]; [7]): 9%
Population Membrane Permeable-Phenotype (%) (Fibroblast [1]; [7]): 7%
Population Mitochondria Different-Phenotype (%) (Fibroblast [1]; [7]): 2%
Population Mitotic Cells (%) (Fibroblast [1]; [7]): 50%
Population Normal (%) (Fibroblast [1]; [7]): 90%
Population Pyknosed Nuclei (%) (Fibroblast [1]; [7]): 11%
Population Tubulin-Different-Phenotype (%) (Fibroblast [1]; [7]): 1%
Total Cell Count (Fibroblast [1]; [7]): 205
Population Apoptotic (%) (Fibroblast [1]; [8]): 42%
Population Fragmented Nuclei (%) (Fibroblast [1]; [8]): 63%
Population Healthy Nuclei (%) (Fibroblast [1]; [8]): 22%
Population Hoechst High Intensity Objects (%) (Fibroblast [1]; [8]): 24%
Population Membrane Permeable-Phenotype (%) (Fibroblast [1]; [8]): 9%
Population Mitochondria Different-Phenotype (%) (Fibroblast [1]; [8]): 9%
Population Mitotic Cells (%) (Fibroblast [1]; [8]): 57%
Population Normal (%) (Fibroblast [1]; [8]): 75%
Population Pyknosed Nuclei (%) (Fibroblast [1]; [8]): 14%
Population Tubulin-Different-Phenotype (%) (Fibroblast [1]; [8]): 18%
Total Cell Count (Fibroblast [1]; [8]): 65
Population Apoptotic (%) (Fibroblast [1]; [9]): 71%
Population Fragmented Nuclei (%) (Fibroblast [1]; [9]): 41%
Population Healthy Nuclei (%) (Fibroblast [1]; [9]): 48%
Population Hoechst High Intensity Objects (%) (Fibroblast [1]; [9]): 18%
Population Membrane Permeable-Phenotype (%) (Fibroblast [1]; [9]): 9%
Population Mitochondria Different-Phenotype (%) (Fibroblast [1]; [9]): 2%
Population Mitotic Cells (%) (Fibroblast [1]; [9]): 28%
Population Normal (%) (Fibroblast [1]; [9]): 81%
Population Pyknosed Nuclei (%) (Fibroblast [1]; [9]): 10%
Population Tubulin-Different-Phenotype (%) (Fibroblast [1]; [9]): 15%
Total Cell Count (Fibroblast [1]; [9]): 342
Population Apoptotic (%) (Fibroblast [1]; [10]): 28%
Population Fragmented Nuclei (%) (Fibroblast [1]; [10]): 59%
Population Healthy Nuclei (%) (Fibroblast [1]; [10]): 26%
Population Hoechst High Intensity Objects (%) (Fibroblast [1]; [10]): 27%
Population Membrane Permeable-Phenotype (%) (Fibroblast [1]; [10]): 15%
Population Mitochondria Different-Phenotype (%) (Fibroblast [1]; [10]): 30%
Population Mitotic Cells (%) (Fibroblast [1]; [10]): 71%
Population Normal (%) (Fibroblast [1]; [10]): 72%
Population Pyknosed Nuclei (%) (Fibroblast [1]; [10]): 14%
Population Tubulin-Different-Phenotype (%) (Fibroblast [1]; [10]): 30%
Total Cell Count (Fibroblast [1]; [10]): 68
Growth Rate (Fibroblast [2]; [11]): 0
Growth Rate (Fibroblast [2]; [12]): 1
Growth Rate (Fibroblast [2]; [13]): 1
Growth Rate (Fibroblast [2]; [14]): 1
Growth Rate (Fibroblast [2]; [15]): 0
Growth Rate (Fibroblast [2]; 24 h, replicate number 2, timepoint 24 hours): 1
Growth Rate (U2OS; [11]): 1
Growth Rate (U2OS; 0 h, replicate number 2, timepoint 0 hours): 0
Growth Rate (U2OS; [12]): 0
Growth Rate (U2OS; [13]): 0
Growth Rate (U2OS; [14]): 0
Growth Rate (U2OS; [15]): 0
